Screening results as filed in PubChem BioAssay.
RAD52 anneal inh: blocks human RAD52 DNA annealing. P43351. inhibition, % at 18.7 µM. AID 651710. 360,000 compounds, 0.46% hits. recombinant RAD52 DNA annealing, FRET fluorescence;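 active = every replicate showing at least 50% inhibition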
RAD54 branch: blocks human RAD54 Holliday junction branch migration; inhibition, % at 10.4 µM; FAM/BHQ fluorescence; 360,000 compounds, 0.14% hits; Q92698;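 active = mean normalized replicate activity at least 40 and at least half of replicates scoring 40 or more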;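 also: inhibitors cause a drop in the FAM fluorescence signal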
GSIS activator: GLuc luminescence reporter in INS-1E cells, primary screen for activators of glucose-dependent secretion of insulin; activation, % at 16.6 µM; 370,000 compounds, 0.61% hits; INS-1E GLuc reporter insulin secretion, 2-3 h; AID 743287;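 active = lowest replicate activation of at least 40%, so every replicate reaches that level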
MLL AF4-AF9 inh: MLL-AF4/AF9 protein interaction inhibition. inhibition, % at 10 µM. 350,000 compounds, 0.47% hits. AlphaScreen, biotin-AF4 peptide binding to FLAG-AF9. P42568;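 active = every replicate reaching a set inhibition limit, whatever the replicate mean, cut at about 25% in these data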
Target sequence (P42568 whole entry, looked up): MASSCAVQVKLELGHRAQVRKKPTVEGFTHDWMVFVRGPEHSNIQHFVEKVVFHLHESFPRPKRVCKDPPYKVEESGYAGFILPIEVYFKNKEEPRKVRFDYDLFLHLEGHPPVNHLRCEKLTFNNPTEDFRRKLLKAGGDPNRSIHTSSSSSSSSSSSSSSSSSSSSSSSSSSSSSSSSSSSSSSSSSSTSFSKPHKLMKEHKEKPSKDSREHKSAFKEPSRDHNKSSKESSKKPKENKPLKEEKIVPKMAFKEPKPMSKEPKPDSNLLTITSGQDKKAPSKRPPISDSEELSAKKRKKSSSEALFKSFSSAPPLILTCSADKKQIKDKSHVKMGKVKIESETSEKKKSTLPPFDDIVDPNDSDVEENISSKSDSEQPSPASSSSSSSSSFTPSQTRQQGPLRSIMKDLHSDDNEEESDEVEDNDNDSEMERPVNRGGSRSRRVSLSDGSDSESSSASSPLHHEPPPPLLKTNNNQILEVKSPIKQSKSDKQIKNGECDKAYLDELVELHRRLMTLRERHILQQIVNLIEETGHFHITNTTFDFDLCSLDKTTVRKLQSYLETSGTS
E-sel inducer: induces E-selectin expression in human endothelial cells. activation, % at 7.58 µM. 260,000 compounds, 0.37% hits. AID 686992. P16581. HUVEC E-selectin immunofluorescence imaging; normalized: neutral wells 0, TNF-alpha wells 100;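 active = mean E-selectin-positive cell signal at least 10% of the positive control, reached in at least 60% of replicates, without over 20% cell loss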
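assay system = HUVEC, human umbilical vein endothelial cells | input = 3,000 HUVEC seeded per well | medium = EGM-2 growth medium on 0.1% gelatin-coated wells | dosing = one compound dose added by pin transfer | signal = immunofluorescence imaging | read-out basis = % PE-positive cells | control set = TNF-alpha, DMSO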
rRNA inh HTS: selective bacterial rRNA inhibition in E. coli | E. coli WT GFP vs humanized-ribosome RFP mutants, fluorescence, 24 h; active compounds read low; DMSO median 0, no signal -100 | 350,000 compounds, 1.6% hits | AID 720706 | GFP signal change (wild-type ribosome), % (no concentration beside the values);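 active = significant combined selectivity score with lowered wild-type GFP, culture density cut under 30%, mutant RFP and density less affected; inactive = any of these conditions unmet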
Of the large screens only hits and unclear results are named; the others gave an inactive call; ! = not confirmed by another sample. Hits are enriched below; roughly 2.6% of the tested compounds scored in any of these assays.

CN(C)c1ccc(/C=C/c2ccc3c4ccccc4ccc3[n+]2-c2ccccc2)cc1	RAD54 branch 74.1, MLL AF4-AF9 inh 94.5, E-sel inducer 217.5
O=C(NNC(=O)c1cc(-c2cccnc2)nc2ccccc12)Nc1ccc(Cl)cc1	rRNA inh HTS -29.3 (no result: RAD54 branch)
C[C@@H]1CN([C@@H](C)CO)C(=O)c2cc(C#Cc3ccccn3)cnc2O[C@H]1CN(C)CC1CCCC1	none
COc1ccccc1C(=O)COC(=O)c1ccccc1O	none (no result: E-sel inducer)
COC(=O)c1sc(C(F)(F)F)c(-c2ccccc2)c1S(=O)(=O)N1CCOCC1	none (no result: GSIS activator, E-sel inducer, rRNA inh HTS)
CN1C(=O)c2cc(NC(=O)Cc3ccccc3)ccc2OC[C@H]2O[C@@H](CC(=O)NCc3ccc(Cl)cc3)CC[C@H]21	none (no result: RAD52 anneal inh, MLL AF4-AF9 inh)
COc1ccc2c3c([nH]c2c1)[C@H](CO)N(C(=O)NC(C)C)CC31CCN(C(=O)NC2CCCC2)CC1	none (no result: RAD54 branch)
CCOc1ccc(CCNC(=O)COC(=O)c2nc(Cl)ccc2Cl)cc1OCC	GSIS activator 43.7
COc1cccc(NC(=O)N(C)C[C@@H]2Oc3cc(C#CC4(O)CCCC4)ccc3S(=O)(=O)N([C@@H](C)CO)C[C@@H]2C)c1	none
Cc1ccccc1S(=O)(=O)N1[C@@H]2Cn3c(cccc3=O)[C@H]1[C@@H](C(=O)N1CCOCC1)[C@@H]2CO	none
CN(C)CC#Cc1ccc([C@@H]2[C@@H](CO)N3CCCCN(CC4CCOCC4)C[C@@H]23)cc1	none (no result: MLL AF4-AF9 inh)
C[C@H]1CN(C)C(=O)c2cc(N(C)C)ccc2O[C@@H]1CN(C)S(C)(=O)=O	none (no result: RAD52 anneal inh, RAD54 branch, MLL AF4-AF9 inh, E-sel inducer)
CC(C)(C(=O)N1CCC1(C)C(=O)NS(=O)(=O)c1cccc(Cl)c1)c1ccccc1 (centres undefined)	GSIS activator 41
COc1cccc(C#Cc2ccc([C@@H]3[C@@H](CO)N4C(=O)CN(C(=O)c5ccncc5)C[C@@H]34)cc2)c1	none (no result: RAD54 branch)
Cn1c(=O)c(=O)n(C)c2cc(S(=O)(=O)N3CCN(c4ccc(F)cc4)CC3)ccc21	GSIS activator 51 (no result: RAD52 anneal inh, MLL AF4-AF9 inh, rRNA inh HTS)
COc1cc(C2C3=C(CC(C)(C)CC3=O)NC3=C2C(=O)c2ccccc23)ccc1O (centres undefined)	rRNA inh HTS -31.2
CC(C)c1ccc2c(c1)C(N1CCN(C)CC1)Cc1cccnc1S2 (centres undefined)	rRNA inh HTS -22.3 (no result: RAD54 branch)
CC(C)CC(NC(=O)c1ccc(Cl)cc1)C(=O)OCC(=O)c1ccc2c(c1)NC(=O)CO2 (centres undefined)	GSIS activator 461 (no result: RAD52 anneal inh, MLL AF4-AF9 inh, E-sel inducer, rRNA inh HTS)
C[C@@H]1CN([C@@H](C)CO)C(=O)c2cc(NC(=O)c3ccncc3)ccc2O[C@@H]1CN(C)Cc1ccc(Oc2ccccc2)cc1	none
CSc1sc(C(=O)Nc2ccc(F)cc2F)c2c1C=CCC2	rRNA inh HTS -26.4
CCCn1c(SCc2nc3ccccc3s2)n[nH]c1=O	none (no result: RAD54 branch)
Cc1ccccc1C1c2[nH]c3ccccc3c2CCN1Cc1cccn1-c1ncccn1 (centres undefined)	none
CCOc1ccc(/C=N/NC(=S)NC2CC3CCC2C3)cc1 (centres undefined)	rRNA inh HTS -16.8
COCCCNC1=C(Cl)C(=O)c2ccccc2C1=O	rRNA inh HTS -40
CC(=O)Nc1cccc2c1Cc1cc([N+](=O)[O-])ccc1-2	rRNA inh HTS -19 (no result: RAD54 branch)
CN(c1cc2c(c3c1ccn3C)C1CCC2O1)C1CCCCC1 (centres undefined)	MLL AF4-AF9 inh 32
Cc1nn2c(NCCN3CCOCC3)c3c(nc2c1-c1ccccc1)CCCC3	rRNA inh HTS -34 (no result: MLL AF4-AF9 inh)
O=C(Nc1ccccc1C(=O)O)/C(=C/c1ccc(Cl)cc1Cl)NC(=O)c1ccco1	rRNA inh HTS -32.0
COc1ccc(C(C#N)N2N=C(C)CC2c2ccccc2)cc1 (centres undefined)	none
CC1(CCc2ccccc2)NC(=O)N(CC(=O)Nc2ccc(OC(F)F)cc2)C1=O (centres undefined)	rRNA inh HTS -28.8 (no result: E-sel inducer)
CN(C)CC(=O)N1CCCCN2[C@@H](CO)[C@H](c3ccc(/C=C/c4ccccc4)cc3)[C@@H]2C1	RAD52 anneal inh 68.8
CN(C)S(=O)(=O)c1cccc(NC(=O)c2n[nH]c(=O)c3ccccc23)c1	rRNA inh HTS -26 (no result: RAD54 branch, GSIS activator)
O=C(NCC1(O)CCCCC1)C1CCC(=O)N(Cc2ccccc2F)C1 (centres undefined)	GSIS activator 53.8 (no result: E-sel inducer)
Cc1ccc(C2C3=C(CC(C)(C)CC3=O)NC3=C2C(=O)c2ccccc23)cc1 (centres undefined)	none (no result: RAD52 anneal inh, RAD54 branch, MLL AF4-AF9 inh, rRNA inh HTS)
c1ccc(Cn2cc(CSc3ccccc3)nn2)cc1	rRNA inh HTS -32.5
Cc1cccc(S(=O)(=O)N2C[C@@H]3N[C@H](C2)C3c2ccc(-c3ccncc3)cc2)c1 (some centres undefined)	none (no result: RAD54 branch)
COC(=O)C1=C(C)OC(N)=C(C#N)C1C1CCCCC1 (centres undefined)	rRNA inh HTS -20.9 (no result: E-sel inducer)
COc1ccc(S(=O)(=O)NCCSc2ccc(Cl)cc2)cc1OC	rRNA inh HTS -38 (no result: E-sel inducer)
COc1ccc([C@@H]2CC=C(C(=O)O)[C@H](c3ccc(C(C)(C)C)cc3)N2S(=O)(=O)c2ccc(C)cc2)cc1OC	rRNA inh HTS -20.4
C=CCN(C(=O)c1csnn1)C(C(=O)NC1CCCC1)c1ccc(Cl)cc1 (centres undefined)	none (no result: E-sel inducer)
CO[C@@H]1CN(C)C(=O)c2ccc(NC(=O)C3CC3)cc2OC[C@@H](C)N(C(=O)NC(C)C)C[C@@H]1C	none
C[C@H](CO)N1C[C@H](C)[C@H](CN(C)C(=O)CCC(F)(F)F)OCCCC[C@H](C)Oc2ccc(NC(=O)c3ccncc3)cc2C1=O	none (no result: RAD52 anneal inh, MLL AF4-AF9 inh)
COc1ccc(CC(=O)OCn2nnc3ccccc3c2=O)cc1	none (no result: RAD52 anneal inh, MLL AF4-AF9 inh, E-sel inducer, rRNA inh HTS)
C[C@H](CO)N1C[C@H](C)[C@@H](CN(C)C(=O)c2ccccc2)OCCCC[C@H](C)Oc2ccc(NC(=O)Cc3ccccc3)cc2C1=O	none
COCC(=O)N(C)C[C@@H]1Oc2ncc(C3=CCCC3)cc2C(=O)N([C@H](C)CO)C[C@@H]1C	none (no result: RAD54 branch)
Cc1noc(C)c1NC(=O)N(C)C[C@H]1Oc2ccc(NC(=O)CCCCCC(=O)Nc3ccccc3N)cc2CC(=O)N([C@@H](C)CO)C[C@@H]1C	none
CO[C@H]1CN(C)C(=O)c2ccc(NC(=O)Nc3cc(F)ccc3F)cc2OC[C@@H](C)N(C(=O)c2cnccn2)C[C@H]1C	none
CCOc1cc(-c2nc3ccccc3s2)ccc1O	rRNA inh HTS -35.0
C[C@H]1CN([C@@H](C)CO)C(=O)c2cc(NC(=O)Nc3ccc(C(F)(F)F)cc3)ccc2O[C@@H]1CN(C)S(=O)(=O)c1ccccc1	E-sel inducer 132.6 (no result: RAD54 branch)
Clc1ccccc1N1CCN(Cc2c[nH]c3ccccc23)CC1	rRNA inh HTS -45 (no result: GSIS activator, E-sel inducer)
